Results published in ChEMBL document CHEMBL4680175, “Sulfonamide-based ring-fused analogues for CAN508 as novel carbonic anhydrase inhibitors endowed with antitumor activity: Design, synthesis, and in vitro biological evaluation” (Eur J Med Chem, 2020).
Calls of active or inactive are those of the source. No cut-off for these calls is given here.

Experiments:
MCF7 [1] = test: Antiproliferative activity against human MCF7 cells measured after 48 hrs under normoxic condition by MTT assay; format: functional, cell-based; conditions: MCF7, 48 h
Carbonic anhydrase 1 = Carbonic anhydrase 1 (Homo sapiens, UniProt P00915); test: Inhibition of recombinant human carbonic anhydrase 1 preincubated with enzyme for 15 mins by phenol red dye based stopped flow CO2 hydrase assay
Carbonic anhydrase 2 = Carbonic anhydrase 2 (Homo sapiens, UniProt P00918); test: Inhibition of recombinant human carbonic anhydrase 2 preincubated with enzyme for 15 mins by phenol red dye based stopped flow CO2 hydrase assay
Carbonic anhydrase 9 = Carbonic anhydrase 9 (Homo sapiens, UniProt Q16790); test: Inhibition of recombinant human carbonic anhydrase 9 preincubated with enzyme for 15 mins by phenol red dye based stopped flow CO2 hydrase assay
Carbonic anhydrase 12 = Carbonic anhydrase 12 (Homo sapiens, UniProt O43570); test: Inhibition of recombinant human carbonic anhydrase 12 preincubated with enzyme for 15 mins by phenol red dye based stopped flow CO2 hydrase assay
[2] = target: Cyclin-dependent kinase 2/cyclin E1 (Homo sapiens, UniProt P24941); test: Inhibition of CDK2/cyclin E (unknown origin) expressed in baculovirus infected Sf21 insect cells using histone H1 as substrate in presence of [gamma33P]ATP
CDK9/cyclin T1 = CDK9/cyclin T1 (Homo sapiens, UniProt P50750); test: Inhibition of human full-length N-terminal GST/His6-tagged CDK9 (1 to 372 residues)/His6-tagged Cyclin-T1 (1 to 726 residues) expressed in sf9 cells using (YSPTSPS)2KK peptide as substrate in presence of [gamma33P]ATP
CCRF-CEM = test: Antitumor activity against human CCRF-CEM cells assessed as cell growth inhibition at 10 uM incubated for 48 hrs by sulforhodamine B assay; format: functional; conditions: read-out: GI
How it was run: (§1)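 NCI Drug Evaluation Branch protocol: primary single-dose screen at 10 μM across a 57-line human cancer panel. Drug exposure is 48 h. Cell growth and viability are read by sulforhodamine B assay. Data are given as a mean graph of percent growth of treated cells and reported as percentage growth inhibition (GI%).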

HOP-92 = test: Antitumor activity against human HOP92 cells assessed as cell growth inhibition at 10 uM incubated for 48 hrs by sulforhodamine B assay; format: functional; conditions: read-out: GI; how it was run: as §1
NCI-H226 = test: Antitumor activity against human NCI-H226 assessed as cell growth inhibition at 10 uM incubated for 48 hrs by sulforhodamine B assay; format: functional; conditions: read-out: GI; how it was run: as §1
NCI-H322M = test: Antitumor activity against human NCI-H322M cells assessed as cell growth inhibition at 10 uM incubated for 48 hrs by sulforhodamine B assay; format: functional; conditions: read-out: GI; how it was run: as §1
NCI-H522 = test: Antitumor activity against human NCI-H522 cells assessed as cell growth inhibition at 10 uM incubated for 48 hrs by sulforhodamine B assay; format: functional; conditions: read-out: GI; how it was run: as §1
KM12 = test: Antitumor activity against human KM12 cells assessed as cell growth inhibition at 10 uM incubated for 48 hrs by sulforhodamine B assay; format: functional; conditions: read-out: GI; how it was run: as §1
IGROV-1 = test: Antitumor activity against human IGROV1 cells assessed as cell growth inhibition at 10 uM incubated for 48 hrs by sulforhodamine B assay; format: functional; conditions: read-out: GI; how it was run: as §1
A498 = test: Antitumor activity against human A498 cells assessed as cell growth inhibition at 10 uM incubated for 48 hrs by sulforhodamine B assay; format: functional; conditions: read-out: GI; how it was run: as §1
UO-31 = test: Antitumor activity against human UO-31 cells assessed as cell growth inhibition at 10 uM incubated for 48 hrs by sulforhodamine B assay; format: functional; conditions: read-out: GI
How it was run: (§2)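 NCI one-dose screen: 57-cell-line panel exposed at 10 μM for 48 h, Drug Evaluation Branch protocol. Growth and viability read by sulforhodamine B; data given as percent growth inhibition from the mean-graph of percent growth of treated cells.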

RXF 393 = test: Antitumor activity against human RXF 393 cells assessed as cell growth inhibition at 10 uM incubated for 48 hrs by sulforhodamine B assay; format: functional; conditions: read-out: GI; how it was run: as §1
SN12C = test: Antitumor activity against human SN12C cells assessed as cell growth inhibition at 10 uM incubated for 48 hrs by sulforhodamine B assay; format: functional; conditions: read-out: GI; how it was run: as §1
MCF7 [3] = test: Antitumor activity against human MCF7 cells assessed as cell growth inhibition at 10 uM incubated for 48 hrs by sulforhodamine B assay; format: functional; conditions: read-out: GI; how it was run: as §1
T47D = test: Antitumor activity against human T-47D cells assessed as cell growth inhibition at 10 uM incubated for 48 hrs by sulforhodamine B assay; format: functional; conditions: read-out: GI; how it was run: as §2
MDA-MB-468 [4] = test: Antitumor activity against human MDA-MB-468 cells assessed as cell growth inhibition at 10 uM incubated for 48 hrs by sulforhodamine B assay; format: functional; conditions: read-out: GI; how it was run: as §1
MCF7 [5] = test: Antiproliferative activity against human MCF7 cells measured after 48 hrs under CoCl2-induced hypoxic condition by MTT assay; format: functional, cell-based; conditions: MCF7, 48 h
MDA-MB-468 [6] = test: Antiproliferative activity against human MDA-MB-468 cells measured after 48 hrs under normoxic condition by MTT assay; format: functional, cell-based; conditions: MDA-MB-468, 48 h
MCF7 [7] = test: Potency index, ratio of staurosporine IC50 to compound IC50 for antiproliferative activity against human MCF7 cells measured after 48 hrs under normoxic condition by MTT assay; format: functional
MCF7 [8] = test: Potency index, ratio of staurosporine IC50 to compound IC50 for antiproliferative activity against human MCF7 cells measured after 48 hrs under CoCl2-induced hypoxic condition by MTT assay; format: functional
MDA-MB-468 [9] = test: Potency index, ratio of staurosporine IC50 to compound IC50 for antiproliferative activity against human MDA-MB-468 cells measured after 48 hrs under normoxic condition by MTT assay; format: functional
MDA-MB-468 [10] = test: Potency index, ratio of staurosporine IC50 to compound IC50 for antiproliferative activity against human MDA-MB-468 cells measured after 48 hrs under CoCl2-induced hypoxic condition by MTT assay; format: functional
MCF7 [11] = test: Induction of cell cycle arrest in human MCF7 cells assessed as accumulation at G2/M phase at IC50 concentration incubated for 24 hrs by PI/RNase staining based flow cytometric analysis; format: functional
How it was run: (§3)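 Cells were washed in ice-cold PBS, fixed in ice-cold 70% ethanol, treated with 100 µg/mL RNase and stained with 40 µg/mL PI. DNA content was read by flow cytometry, with sub-G1 compared against control.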

MCF7 [12] = test: Induction of cell cycle arrest in human MCF7 cells assessed as decrease in S phase population at IC50 concentration incubated for 24 hrs by PI/RNase staining based flow cytometric analysis; format: functional; how it was run: as §3
MCF7 [13] = test: Induction of cell cycle arrest in human MCF7 cells assessed as fold increase in apoptotic cells at sub-G1 phase at IC50 concentration incubated for 24 hrs by PI/RNase staining based flow cytometric analysis relative to control; format: functional; how it was run: as §3
MCF7 [14] = test: Induction of apoptosis in human MCF7 cells assessed as early apoptotic cells by Annexin V-FITC/propidium iodide staining based flow cytometric analysis (reference value: 0.47 %); format: functional
MCF7 [15] = test: Induction of apoptosis in human MCF7 cells assessed as late apoptotic cells by Annexin V-FITC/propidium iodide staining based flow cytometric analysis (reference value: 0.29 %); format: functional
MCF7 [16] = test: Induction of apoptosis in human MCF7 cells assessed as necrotic cells by Annexin V-FITC/propidium iodide staining based flow cytometric analysis (reference value: 1.3 %); format: functional
MCF7 [17] = test: Induction of apoptosis in human MCF7 cells assessed as fold increase in apoptotic cells by Annexin V-FITC/propidium iodide staining based flow cytometric analysis relative to control; format: functional
MDA-MB-468 [18] = test: Antiproliferative activity against human MDA-MB-468 cells measured after 48 hrs under CoCl2-induced hypoxic condition by MTT assay; format: functional, cell-based; conditions: MDA-MB-468, 48 h
NCI/ADR-RES = test: Antitumor activity against human NCI/ADR-RES cells assessed as cell growth inhibition at 10 uM incubated for 48 hrs by sulforhodamine B assay; format: functional, cell-based; how it was run: as §1

Carbonic anhydrase 1, sequence (P00915 whole entry): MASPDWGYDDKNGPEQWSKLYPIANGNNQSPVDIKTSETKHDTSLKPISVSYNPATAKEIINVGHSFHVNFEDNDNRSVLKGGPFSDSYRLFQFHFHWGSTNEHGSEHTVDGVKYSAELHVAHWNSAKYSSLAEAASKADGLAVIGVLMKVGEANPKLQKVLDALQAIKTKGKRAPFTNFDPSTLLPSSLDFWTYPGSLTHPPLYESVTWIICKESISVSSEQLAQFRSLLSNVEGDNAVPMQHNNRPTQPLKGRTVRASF
Carbonic anhydrase 12, sequence (O43570 whole entry): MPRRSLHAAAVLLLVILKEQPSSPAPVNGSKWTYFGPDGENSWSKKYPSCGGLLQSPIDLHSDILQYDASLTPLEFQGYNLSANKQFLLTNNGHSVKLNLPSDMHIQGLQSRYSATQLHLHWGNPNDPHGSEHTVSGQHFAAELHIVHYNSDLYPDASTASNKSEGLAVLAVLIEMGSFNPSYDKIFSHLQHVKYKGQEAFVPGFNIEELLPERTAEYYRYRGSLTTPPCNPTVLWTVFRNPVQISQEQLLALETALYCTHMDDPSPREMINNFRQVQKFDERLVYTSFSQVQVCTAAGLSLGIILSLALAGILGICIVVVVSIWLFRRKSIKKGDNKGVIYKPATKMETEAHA
CDK9/cyclin T1, sequence (O60563 whole entry, the tested form may be a part): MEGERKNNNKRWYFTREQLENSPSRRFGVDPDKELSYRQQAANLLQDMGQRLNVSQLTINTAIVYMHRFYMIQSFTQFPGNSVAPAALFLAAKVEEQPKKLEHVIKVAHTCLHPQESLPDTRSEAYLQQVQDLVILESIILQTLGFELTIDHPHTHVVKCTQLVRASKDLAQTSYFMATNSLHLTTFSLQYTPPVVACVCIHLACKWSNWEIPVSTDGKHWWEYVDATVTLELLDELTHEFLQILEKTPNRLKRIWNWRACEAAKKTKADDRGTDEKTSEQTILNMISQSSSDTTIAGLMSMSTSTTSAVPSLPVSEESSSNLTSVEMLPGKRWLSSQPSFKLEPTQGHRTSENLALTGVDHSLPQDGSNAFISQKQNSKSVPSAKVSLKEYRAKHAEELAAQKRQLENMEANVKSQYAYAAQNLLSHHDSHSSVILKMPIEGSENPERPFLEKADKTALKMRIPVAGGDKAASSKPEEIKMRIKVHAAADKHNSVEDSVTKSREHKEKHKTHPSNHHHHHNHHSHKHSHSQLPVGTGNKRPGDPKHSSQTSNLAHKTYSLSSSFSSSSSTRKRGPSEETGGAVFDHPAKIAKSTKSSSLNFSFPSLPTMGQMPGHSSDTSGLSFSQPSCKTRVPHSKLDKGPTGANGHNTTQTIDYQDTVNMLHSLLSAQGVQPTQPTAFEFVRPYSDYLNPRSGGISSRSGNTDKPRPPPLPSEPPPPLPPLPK
CDK9/cyclin T1, sequence (P50750 whole entry, the tested form may be a part): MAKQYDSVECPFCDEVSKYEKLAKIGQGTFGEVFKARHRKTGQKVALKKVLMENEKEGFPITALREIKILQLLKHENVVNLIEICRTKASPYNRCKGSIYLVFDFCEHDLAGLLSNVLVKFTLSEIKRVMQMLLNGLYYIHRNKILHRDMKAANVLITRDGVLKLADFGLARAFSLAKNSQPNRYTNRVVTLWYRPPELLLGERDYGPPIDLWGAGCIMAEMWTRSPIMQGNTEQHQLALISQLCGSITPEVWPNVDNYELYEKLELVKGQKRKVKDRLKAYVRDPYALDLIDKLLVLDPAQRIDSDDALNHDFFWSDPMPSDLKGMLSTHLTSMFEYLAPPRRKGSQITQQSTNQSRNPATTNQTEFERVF

- IC50 (MCF7 [1]): 660 nM
- Ki (Carbonic anhydrase 1): 2680 nM
- Ki (Carbonic anhydrase 2): 922 nM
- Ki (Carbonic anhydrase 9): 33.5 nM
- Ki (Carbonic anhydrase 12): 39.4 nM
- IC50 [2]: > 12.5 µM
- IC50 (CDK9/cyclin T1): > 12.5 µM
- IC50 (MCF7 [5]): 960 nM
- IC50 (MDA-MB-468 [6]): 1890 nM
- IC50 (MDA-MB-468 [18]): 1070 nM
Compound: N#Cc1c(-c2ccccc2)nc2c(/N=N/c3ccc(S(N)(=O)=O)cc3)c(N)nn2c1N
- inhibition of growth at 10 µM (CCRF-CEM): 21%
- inhibition of growth at 10 µM (HOP-92): 27%
- inhibition of growth at 10 µM (NCI-H226): 24%
- inhibition of growth at 10 µM (NCI-H322M): 21%
- inhibition of growth at 10 µM (NCI-H522): 54%
- inhibition of growth at 10 µM (KM12): 50%
- inhibition of growth at 10 µM (IGROV-1): 35%
- inhibition of growth at 10 µM (A498): 30%
- inhibition of growth at 10 µM (UO-31): 25%
- inhibition of growth at 10 µM (RXF 393): 42%
- inhibition of growth at 10 µM (SN12C): 24%
- inhibition of growth at 10 µM (MCF7 [3]): 60%
- inhibition of growth at 10 µM (T47D): 26%
- inhibition of growth at 10 µM (MDA-MB-468 [4]): 58%
- Ratio IC50 (MCF7 [7]): 5
- Ratio IC50 (MCF7 [8]): 9
- Ratio IC50 (MDA-MB-468 [9]): 2.3
- Ratio IC50 (MDA-MB-468 [10]): 6
- Activity (MCF7 [11]): Active
- Activity (MCF7 [12]): Active
- fold change (FC) (MCF7 [13]): 7
- Activity (MCF7 [14]): 8.46%
- Activity (MCF7 [15]): 16.94%
- Activity (MCF7 [16]): 2.64%
- fold change (FC) (MCF7 [17]): 26
- Activity (NCI/ADR-RES): inactive
